Published values pooled from the literature.
Each line is one published result; the experiments were not run side by side. pIC50: −log10 of the molar value.
UGT1A4: UDP-glucuronosyltransferase 1A4 (UGT1A4, Homo sapiens, UniProt P22310)
CYP2C19: Cytochrome P450 2C19 (CYP2C19, Homo sapiens, UniProt P33261)

| SMILES | target or system | assay | system | conditions | quantity | value |
| --- | --- | --- | --- | --- | --- | --- |
| COc1cc2c3c(n(CCCN4CCOCC4)c(=O)c2cc1OC)-c1cc2c(cc1C3=O)OCO2 | – | – | female beagle dog, plasma | intravenous, 10 mg/m², infusion | Cmax | 75.7 ng/mL |
| C[C@@H]1C[C@@H](c2ccc(Br)cc2)c2c(cc3ccccn23)C(=O)O1 (racemic) | HFF-1 | cell growth or viability, resazurin | – | 72 h | CC50 | > 100 µM |
| [11CH3]Oc1cccc(CCc2cc(O)c(=O)[nH]n2)c1 | ATP-dependent translocase ABCB1 (Abcb1a, Mus musculus, UniProt P21447) | – | mouse, brain | 30 min | tracer uptake | 0.23 %ID/g |
| CC(=O)c1cc(C(=O)N[C@@H](C)Cn2ccc(-c3ccc(C#N)c(Cl)c3)n2)[nH]n1 | UGT1A4 | enzyme activity, inhibitor | human, liver microsomes | – | pIC50 | < 4.30 |
| N=C(N)NCc1ccc(NC(=O)c2ccc(C(=O)Nc3cnc(C4=CCN(C(=N)N)CC4)cn3)cc2)cc1 | NIH3T3 | cell growth or viability, MTS | – | 24 h | CC50 | > 585 µM |
| C[C@H](O)c1cc(C(=O)N[C@@H](C)Cn2ccc(-c3ccc(C#N)c(Cl)c3)n2)n[nH]1 | UGT1A4 | enzyme activity, inhibitor | human, liver microsomes | – | pIC50 | < 4.00 |
| COC(=O)C1CCN(C(=O)c2ccc(SCc3cnc4nc(N)nc(N)c4n3)nc2)CC1 | CYP2C19 | enzyme activity, inhibitor, luciferase | – | 10 µM | inhibition | -2.45% |
| N=C(N)N1CC=C(c2coc(C(=O)Nc3ccc(C4=CCN(C(=N)N)CC4)c(F)c3)c2)CC1 | NIH3T3 | cell growth or viability, MTS | – | 24 h | CC50 | 68 µM |
| NC(=O)C1CCCN1C(=O)Cc1ccc(N(CCCO)Cc2cnc3nc(N)nc(N)c3n2)cc1 (stereo not drawn) | CYP2C19 | enzyme activity, inhibitor, luciferase | – | 10 µM | inhibition | -4.55% |
| CN(CCC(=O)O)C(=O)c1ccc2c(c1)CC[C@@H]1[C@@H]2CC[C@]2(C)C(c3cncc(F)c3)=CC[C@@H]12 | UGT1A4 | enzyme activity, inhibitor | – | – | pIC50 | < 4.52 |
| N=C(N)NCc1ccc(NC(=O)c2ccc(C(=O)Nc3ccc(C4=CCN(C(=N)N)CC4)cc3)nc2)cc1 | NIH3T3 | cell growth or viability, MTS | – | 24 h | CC50 | > 117 µM |
| COC(=O)C1CCN(C(=O)c2ccc(N(CCCO)Cc3cnc4nc(N)nc(N)c4n3)cc2)CC1 | CYP2C19 | enzyme activity, inhibitor, luciferase | – | 10 µM | inhibition | -9.48% |
